Measured values taken from publication PMC7305985 (Molecular cell, 2020).

Columns and labels:
mono-nucleosomes = test: Nucleosome binding assay; parameters: species or system Human; settings: relative to WT KAP1; overnight 4°C, pH 7.5; Figure 5E
Outline: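 GST-tagged protein, expressed in bacteria (0.1 mM IPTG, 3 hr, 37°C), was used at 2 µg with 2 µg recombinant biotinylated mono-nucleosomes. Pulldown was on StrepTactin agarose for 1 hr, with 4 washes and boiling elution. 5% input and 20% eluate were blotted with anti-GST 1:5000.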

[1] = tested on: KAP1 target genes in shKAP1 HCT116 cells; test: Reconstitution assay, RT-qPCR of KAP1 target genes; assay type: cell-based; settings: shKAP1 HCT116, 48 hr; relative to shNT+GFP, normalized to RPL19, n=3; Figure 5H
[2] = tested on: KAP1 target gene promoters; test: FLAG ChIP-qPCR of reconstituted KAP1 proteins; assay type: cell-based; settings: shKAP1 HCT116, FLAG ChIP-qPCR, % Input, n=3; Figures 5I, 6F
Outline: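 Epitope-tagged KAP1 was re-expressed in shKAP1 HCT116 cells by 1 µg plasmid transfection over 48 hr. Anti-FLAG ChIP used 0.5% formaldehyde crosslinking (10 min) and 150 mM glycine quench. Beads were washed 4 times with each of RIPA, low-salt, high-salt, LiCl and TE buffers. Elution was 30 min at 65°C, de-crosslinking 4 hr at 65°C with proteinase K, and read-out was qPCR.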

reduction of KAP1's ability to interact with mono-nucleosomes (mono-nucleosomes) | Molecule | restoration of KAP1 target gene expression (WT and point mutants) [1] | localization to KAP1 target gene promoters [2]
~ 80% | E662/3A: KAP1 PHD point mutant E662/E663 to A; GST-PHD-BD or FLAG-tagged KAP1 (protein, left off: GST, N-terminal, kept) PGGGPGTLDDSATICRVCQKPGDLVMCNQCEFCFHLDCHLPALQDVPGAAWSCSLCHVLPDLKEEDGSLSLDGADSTGVVAKLSPANQRKCERVLLALFCHEPCRPLHQLATDSTFSLDQPGGTLDLTLIRARLQEKLSPPYSSPQEFAQDVGRMFKQFNKLTEDKADVQSIIGLQRFFETRMNEAFGDTKFSAVLVEPPPMSLPGAGLSSQELSGGPGDGP | but not E662/3A, restored KAP1 target gene expression | but not E662/3A, localized to all tested gene promoters
– | L637A: control mutation L637 in flexible loop between the PHD and BD (protein, left off: GST, N-terminal, kept) PGGGPGTLDDSATICRVCQKPGDAVMCNQCEFCFHLDCHLPALQDVPGEEWSCSLCHVLPDLKEEDGSLSLDGADSTGVVAKLSPANQRKCERVLLALFCHEPCRPLHQLATDSTFSLDQPGGTLDLTLIRARLQEKLSPPYSSPQEFAQDVGRMFKQFNKLTEDKADVQSIIGLQRFFETRMNEAFGDTKFSAVLVEPPPMSLPGAGLSSQELSGGPGDGP | restored KAP1 target gene expression | localized to all tested gene promoters
